Experimental data published in ChEMBL document CHEMBL4316599, “Synthesis, in vitro and in vivo biological evaluation of substituted 3-(5-imidazo[2,1-b]thiazolylmethylene)-2-indolinones as new potent anticancer agents” (Eur J Med Chem, 2019).
Active and inactive are the calls of the source. No cut-off for these calls is given here.

Assays:
[1] = test system: K562; test: Cell cycle arrest in human K562 cells assessed as mitotic index at 5 times IC50 by Giemsa staining-based assay (reference value: 3%); assay type: functional
[2] = test system: HeLa; test: Induction of apoptosis in human HeLa cells assessed as increase in cleaved PARP levels at 50 nM after 24 hrs by Western blot analysis; assay type: functional, cell-based
Outline: (§1)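 HeLa cells treated 24 h, washed in ice-cold PBS and lysed on ice 30 min. Lysates were spun at 15000 x g, 4 °C. 10 µg protein run on SDS-PAGE and blotted to PVDF. Blots were blocked in 5% BSA overnight at 4 °C and probed 2 h at room temperature. Detection by HRP-secondary and ECL, with bands normalized to β-actin as fold of untreated. Three independent experiments, one-way ANOVA/Dunnett.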

[3] = test system: HeLa; test: Induction of apoptosis in human HeLa cells assessed as decrease in Bcl-2 levels at 50 to 250 nM after 24 hrs by Western blot analysis; assay type: functional, cell-based; outline: as §1
[4] = test system: B16-BL6; test: Antitumor activity mouse B16-BL6 cells implanted in C57BL/6 mouse assessed tumor growth inhibition at 15 mg/kg, ip dosed every other day for 18 days relative to control; assay type: functional; settings: 432 h, read-out: TGI
Outline: (§2)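 Syngeneic allograft: C57BL/6 mice, six weeks old, given 2.5×10^5 BL6-B16 or E0771 cells subcutaneously in the dorsolateral flank in PBS. Dosing began at about 100 mm³. Test compound or reference was given intraperitoneally every other day in 50 μL DMSO, with DMSO vehicle controls. Tumor volume was compared with the vehicle group, 5 animals per group, mean ± SEM, by 2-way ANOVA with Bonferroni correction.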

[5] = test system: HeLa; test: Induction of apoptosis in human HeLa cells at 250 nM after 24 to 48 hrs by Annexin V-FITC/propidium iodide staining-based flow cytometric analysis; assay type: functional, cell-based
Outline: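 HeLa cells exposed 24 or 48 h to 250, 500 or 1000 nM; annexin-V-FITC plus PI double staining for surface phosphatidylserine and DNA, measured by flow cytometry. Mean ± SEM of three independent experiments.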

[6] = test system: B16-BL6; test: Antitumor activity mouse B16-BL6 cells implanted in C57BL/6 mouse assessed tumor growth inhibition at 7.5 mg/kg, ip dosed every other day for 18 days relative to control; assay type: functional; settings: 432 h, read-out: TGI; outline: as §2
[7] = test system: HT-29; test: Cell cycle arrest in human HT-29 cells assessed as reduction in accumulation of cells at G1 phase up to 1000 nM after 24 hrs by propidium iodide staining-based flow cytometric analysis; assay type: functional
Outline: (§3)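 Cells exposed to a range of concentrations for 24 h (HeLa at 5×10^5 cells), then fixed in ice-cold 70% ethanol. Lysis buffer with RNase A and 0.1% Triton X-100 was applied before PI staining. DNA content was read by flow cytometry and G1/S/G2/M fractions taken from DNA histograms. Mean ± SEM of two independent experiments.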

[8] = test system: HeLa; test: Cell cycle arrest in human HeLa cells assessed as decrease in p-cdc25c expression at 50 to 250 nM after 24 hrs by Western blot analysis; assay type: functional, cell-based; outline: as §1
[9] = test system: Leukemia cell; test: Cytotoxicity against human leukemia cells after 48 hrs by SRB assay; assay type: functional
Outline: (§4)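 NCI-60 screen: single-dose pass at 10^-5 M, then a five-concentration assay from 10^-9 to 10^-4 M (highest 100 μM). Exposure was 48 h under standard NCI protocols. GI50, TGI and LC50 were derived per cell line and averaged by subpanel. Repeated tests are the mean of two experiments.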

[10] = molecular target: T1, Tubulin (Bos taurus) (UniProt Q6B856+Q862L2+Q862F3); test: Inhibition of [3H]colchicine binding to bovine brain tubulin at 50 uM after 20 mins relative to control
Outline: (§5)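 Reaction mixtures held 1 μM tubulin, 5 μM [³H]colchicine and test compound at 5 or 50 μM. Read-out was percent inhibition of colchicine binding.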

[11] = test system: HeLa; test: Cell cycle arrest in human HeLa cells assessed as increase in cyclin B1 expression at 50 nM after 24 hrs by Western blot analysis; assay type: functional, cell-based; outline: as §1
[12] = molecular target: T1, Tubulin (Bos taurus); test: Inhibition of [3H]colchicine binding to bovine brain tubulin at 5 uM after 20 mins relative to control; outline: as §5
[13] = Cytotoxicity against human PHA-stimulated PBL after 72 hrs by MTT assay; assay type: cell-based; settings: PHA-stimulated peripheral blood lymphocytes (PBL)
Outline: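 Lymphocytes from healthy donors were isolated on a Lymphoprep gradient and held overnight in RPMI-1640 with 10% FBS. Non-adherent cells were set at 5×10^5 cells/mL, either resting or stimulated with 2.5 μg/mL PHA. Cells were exposed to a range of compound concentrations for 72 h and viability read by MTT. GI50 is the mean ± SEM of three separate experiments.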

[14] = test system: K562; test: Cytotoxicity against human K562 cells after 16 hrs by SRB assay; settings: K562, 16 h
[15] = test system: Renal cancer cell line; test: Cytotoxicity against human renal cancer cells after 48 hrs by SRB assay; assay type: functional; outline: as §4
[16] = test system: K562; test: Cytotoxicity against human K562 cells after 48 hrs by SRB assay; assay type: functional, cell-based
[17] = test system: HeLa; test: Cell cycle arrest in human HeLa cells assessed as reduction in accumulation of cells at S phase up to 1000 nM after 24 hrs by propidium iodide staining-based flow cytometric analysis; assay type: functional; outline: as §3
[18] = test system: HeLa; test: Cell cycle arrest in human HeLa cells assessed as reduction in accumulation of cells at G1 phase up to 1000 nM after 24 hrs by propidium iodide staining-based flow cytometric analysis; assay type: functional; outline: as §3
[19] = test system: A549; test: Cell cycle arrest in human A549 cells assessed as accumulation of cells at G2/M phase after 24 hrs by propidium iodide staining-based flow cytometric analysis; assay type: functional; outline: as §3
[20] = test system: HT-29; test: Cell cycle arrest in human HT-29 cells assessed as reduction in accumulation of cells at S phase up to 1000 nM after 24 hrs by propidium iodide staining-based flow cytometric analysis; assay type: functional; outline: as §3
[21] = Toxicity in C57BL/6 mouse implanted with mouse B16-BL6 cells assessed as effect on body weight at 7.5 to 15 mg/kg, ip dosed every day for 18 days; assay type: organism-based; settings: in vivo, 432 h, in the assay text read “every other day” for “every day”
Outline: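 C57BL/6 mice, six weeks old, received 2.5×10^5 BL6-B16 or E0771 cells s.c. in the dorsolateral flank in PBS. Dosing began once tumours reached about 100 mm³: 7.5 or 15 mg/kg i.p. every other day in 50 μL DMSO. Vehicle and CA-4P 30 mg/kg served as controls. Body weight was monitored, with 5 animals per group.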

[22] = test system: A549; test: Induction of apoptosis in human A549 cells at 25 nM after 24 to 48 hrs by Annexin V-FITC/propidium iodide staining-based flow cytometric analysis; assay type: functional, cell-based
Outline: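 A549 cells treated 24 or 48 h at 12.5–100 nM, then double-stained with annexin-V-FITC and PI. Phosphatidylserine exposure was read by flow cytometry. Mean ± SEM of three independent experiments.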

[23] = test system: Prostatic carcinoma cell; test: Cytotoxicity against human prostate cancer cells after 48 hrs by SRB assay; assay type: functional; outline: as §4
[24] = test system: E0771; test: Growth inhibition of mouse E0771 cells after 72 hrs by MTT assay; assay type: functional; settings: E0771, 72 h
Outline: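 Murine BL6-B16 melanoma and EO771 breast tumor cells were exposed to compound for 72 h. GI50 is reported ± error.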

O=C1Nc2c(ccc3ccccc23)C1=Cc1c(-c2ccncc2)nc2sccn12
Activity [1]: 35% | Activity [2]: Active | Activity [3]: Active | inhibition in vivo at 15 mg/kg [4]: 29.4% | Activity [5]: Active | inhibition in vivo at 7.5 mg/kg [6]: 18% | Activity [7]: Active | Activity [8]: Active | GI50 [9]: 30 nM | TGI [9]: 79.5 µM | inhibition [10]: 51% | Activity [11]: Active | inhibition [12]: 25% | GI50 at 72 h [13]: 5.5 µM | IC50 [14]: 30 nM | GI50 [15]: 11.8 µM | TGI [15]: 70.1 µM | Activity [16]: Dose-dependent effect | Activity [17]: Active | Activity [18]: Active | Activity [19]: Dose-dependent effect | Activity [20]: Active | Activity [21]: Non-Toxic | Activity [22]: Active | GI50 [23]: 20 nM | TGI [23]: 55.9 µM | CC50 ([23]; read-out: LC50 (the source's name)): 80.1 µM | GI50 [24]: 15 nM
